{"source": "ChEMBL document CHEMBL3997773", "about": "“Synthesis of C-4-Substituted Steviol Derivatives and Their Inhibitory Effects against Hepatitis B Virus” (J Nat Prod, 2016)", "key": {"Huh-7 [1]": {"system": "Huh-7", "experiment": "Decrease in IKBalpha protein expression in human HuH7 cells transfected with pHBV1.2 at 10 ug/ml after 2 days by immunoblot method relative to control", "assay_type": "functional", "method_in_brief": "(§1)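 Huh7 cells were transfected with pHBV1.2 for 2 days, then treated at 2.5, 5 or 10 μg/mL for another 2 days. Whole-cell protein was extracted with protease inhibitors. NF-κB p65/p50, phospho-p65, IKKα/β and IκBα/phospho-IκBα were detected by immunoblot. Blots are representative of three experiments.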"}, "[2]": {"experiment": "Effect on AP-2 (unknown origin) promoter activity expressed in human HuH7 cells cotransfected with pHBV1.2 at 10 ug/ml after 24 hrs by luciferase reporter gene assay", "assay_type": "cell-based", "method_in_brief": "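Huh7 seeded in 24-well plates for 24 h. They were cotransfected with pHBV1.2 plus a luciferase reporter carrying the AP-2 (pAP2-Luc) or ISRE (pISRE-Luc) element, at 1 μg/well, and pRLSV40, in serum-free DMEM for 24 h. After a PBS wash, cells were placed in DMEM with 2% FBS and treated with 10 μg/mL. Luciferase was read from lysates; mean ± SD, n = 3.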"}, "Homo sapiens": {"organism": "Homo sapiens", "experiment": "Decrease in SAPK/JNK phosphorylation in human HuH7 cells transfected with pHBV1.2 at 2.5 to 10 ug/ml after 2 days by immunoblot method"}, "[3]": {"system": "Hepatitis B virus subtype adw2", "experiment": "Antiviral activity against Hepatitis B virus subtype adw2 infected in human HuH7 cells assessed as reduction in precore/pregenomic RNA level at 2.5 to 10 ug/ml after 2 days by northern blot method", "assay_type": "functional, cell-based", "method_in_brief": "(§2)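 After pHBV1.2 transfection of Huh7 cells for 2 days, cells were treated at 2.5, 5 or 10 μg/mL for 2 more days. Total RNA was Northern-blotted with an HBV whole-genome DNA probe. GAPDH served as loading control and β-gal marked transfection efficiency. Bands from three experiments were quantified by densitometry and normalized to GAPDH.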"}, "Huh-7 [4]": {"system": "Huh-7", "experiment": "Decrease in IKKalpha protein expression in human HuH7 cells transfected with pHBV1.2 at 5 ug/ml after 2 days by immunoblot method relative to control", "assay_type": "functional", "method_in_brief": "as §1"}, "[5]": {"experiment": "Antiviral activity against Hepatitis B virus subtype adw2 infected in human HuH7 cells assessed as reduction in HBcAg level at 10 ug/ml after 2 days by immunoblot method relative to control", "assay_type": "functional", "method_in_brief": "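Huh7 cells were transfected with pHBV1.2 (1.2-fold HBV adw2 genome) for 2 days, then exposed to 2.5, 5 or 10 μg/mL for another 2 days. Whole-cell protein was extracted with protease inhibitors. SHBs, HBcAg and HBx were detected by immunoblot, with α-tubulin for comparison.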"}, "Huh-7 [6]": {"system": "Huh-7", "experiment": "Effect on IKKalpha protein expression in human HuH7 cells transfected with pHBV1.2 at 2.5 ug/ml after 2 days by immunoblot method relative to control", "assay_type": "functional", "method_in_brief": "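HBV adw2 genome plasmid pHBV1.2 transfected into Huh7 for 2 days, then 2.5, 5 or 10 μg/mL for another 2 days. Whole-cell protein extracted with protease inhibitors, then SDS-PAGE immunoblot for NF-κB and MAPK pathway proteins. Blots are representative of three sets of experiments.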"}, "[7]": {"experiment": "Decrease in AP-1 (unknown origin) promoter activity expressed in human HuH7 cells cotransfected with pHBV1.2 at 10 ug/ml after 24 hrs by luciferase reporter gene assay", "assay_type": "cell-based", "method_in_brief": "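Huh7 cells were seeded for 24 h, then cotransfected with pHBV1.2, pRLSV40 and pAP1-Luc or pNF-κB-Luc responsive-element reporter for 24 h. Cells were treated at 10 μg/mL for 24 h and lysates were assayed for luciferase. Mean ± SD, n = 3, compared with untreated cells.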"}, "Hepatitis B virus": {"system": "Hepatitis B virus", "experiment": "Decrease in HBV preS promoter activity infected in human HuH7 cells cotransfected with pHBV1.2 at 10 ug/ml after 24 hrs by luciferase reporter gene assay", "assay_type": "cell-based", "method_in_brief": "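Huh7 cells were seeded for 24 h, then cotransfected with pHBV1.2, pRLSV40 and a pGL4.17-based Core (nt 1636-1851), S (nt 3114-220), PreS (nt 2438-2855) or X (nt 1071-1357) promoter-luciferase construct for 24 h. Cells were then treated at 10 μg/mL for 24 h and lysates were assayed for luciferase. Mean ± SD, n = 3.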"}, "Huh-7 [8]": {"system": "Huh-7", "experiment": "Decrease in IKBalpha protein expression in human HuH7 cells transfected with pHBV1.2 at 2.5 ug/ml after 2 days by immunoblot method relative to control", "assay_type": "functional", "method_in_brief": "as §1"}, "Huh-7 [9]": {"system": "Huh-7", "experiment": "Decrease in IKKbeta protein expression in human HuH7 cells transfected with pHBV1.2 at 2.5 ug/ml after 2 days by immunoblot method relative to control", "assay_type": "functional", "method_in_brief": "as §1"}, "[10]": {"target": "T1, NF-kappa-B inhibitor alpha (Homo sapiens) (UniProt P25963)", "T1 sequence (whole entry)": "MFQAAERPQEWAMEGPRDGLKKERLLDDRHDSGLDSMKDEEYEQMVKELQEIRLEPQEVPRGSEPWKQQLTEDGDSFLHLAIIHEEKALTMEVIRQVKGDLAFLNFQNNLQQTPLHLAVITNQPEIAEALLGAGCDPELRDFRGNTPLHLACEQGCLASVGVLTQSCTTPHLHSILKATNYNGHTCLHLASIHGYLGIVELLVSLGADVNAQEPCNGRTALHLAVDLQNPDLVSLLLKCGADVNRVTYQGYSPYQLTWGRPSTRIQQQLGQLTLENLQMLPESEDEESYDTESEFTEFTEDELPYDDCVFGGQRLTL", "experiment": "Decrease in IKBalpha phosphorylation in human HuH7 cells transfected with pHBV1.2 at 10 ug/ml after 2 days by immunoblot method relative to control", "assay_type": "cell-based", "method_in_brief": "as §1"}, "[11]": {"system": "Hepatitis B virus subtype adw2", "experiment": "Antiviral activity against Hepatitis B virus subtype adw2 infected in human HuH7 cells assessed as inhibition of HBsAg secretion after 3 days by EIA", "assay_type": "functional, cell-based", "method_in_brief": "(§3)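 HBV-expressing Huh7 cells were given 2.5, 5 or 10 μg/mL for 3 days. HBsAg and HBeAg in the conditioned medium were measured by enzyme immunoassay. Mean ± SD, n = 3, compared with untreated cells.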"}, "[12]": {"system": "Hepatitis B virus subtype adw2", "experiment": "Antiviral activity against Hepatitis B virus subtype adw2 infected in human HuH7 cells assessed as inhibition of HBeAg secretion after 3 days by EIA", "assay_type": "functional, cell-based", "method_in_brief": "as §3"}, "Huh-7 [13]": {"system": "Huh-7", "experiment": "Decrease in IKBalpha protein expression in human HuH7 cells transfected with pHBV1.2 at 5 ug/ml after 2 days by immunoblot method relative to control", "assay_type": "functional", "method_in_brief": "as §1"}, "[14]": {"experiment": "Antiviral activity against Hepatitis B virus subtype adw2 infected in human HepG2.2.15 cells assessed as inhibition of HBeAg secretion by EIA"}, "[15]": {"system": "Hepatitis B virus subtype adw2", "experiment": "Antiviral activity against Hepatitis B virus subtype adw2 infected in human HuH7 cells assessed as reduction in major S/preS RNA level at 2.5 to 10 ug/ml after 2 days by northern blot method", "assay_type": "functional, cell-based", "method_in_brief": "as §2"}, "Huh-7 [16]": {"system": "Huh-7", "experiment": "Decrease in IKBalpha protein expression in human HuH7 cells transfected with pHBV1.2 after 2 days by immunoblot method", "assay_type": "functional, cell-based", "method_in_brief": "as §1"}, "[17]": {"target": "T1, NF-kappa-B inhibitor alpha (Homo sapiens)", "experiment": "Decrease in IKBalpha phosphorylation in human HuH7 cells transfected with pHBV1.2 at 2.5 ug/ml after 2 days by immunoblot method relative to control", "assay_type": "cell-based", "method_in_brief": "as §1"}, "Huh-7 [18]": {"system": "Huh-7", "experiment": "Effect on p38 MAPK protein expression in human HuH7 cells transfected with pHBV1.2 at 2.5 ug/ml after 2 days by immunoblot method relative to control"}}, "note": "Active and inactive are the calls of the source. No cut-off for these calls is given here."}
{"smiles": "C=C1C[C@@]23CC[C@H]4[C@@](C)(CCC[C@@]4(C)NC(=O)NCCCC)[C@@H]2CC[C@]1(O)C3", "values": [{"measurement": "fold change (FC)", "setting": "Huh-7 [1]", "value": 0.25}, {"measurement": "Activity", "setting": "[2]", "value": "inactive"}, {"measurement": "Activity", "setting": "Homo sapiens", "value": "Active"}, {"measurement": "Activity", "setting": "[3]", "value": "Active"}, {"measurement": "fold change (FC)", "setting": "Huh-7 [4]", "value": 1.01}, {"measurement": "fold change (FC)", "setting": "[5]", "value": 0.11}, {"measurement": "fold change (FC)", "setting": "Huh-7 [6]", "value": 1.1}, {"measurement": "Activity", "setting": "[7]", "value": "Active"}, {"measurement": "Activity", "setting": "Hepatitis B virus", "value": "Active"}, {"measurement": "fold change (FC)", "setting": "Huh-7 [8]", "value": 0.97}, {"measurement": "fold change (FC)", "setting": "Huh-7 [9]", "value": 0.99}, {"measurement": "fold change (FC)", "setting": "[10]", "value": 0.25}, {"measurement": "inhibition", "setting": "[11]", "value": "Dose-dependent effect"}, {"measurement": "inhibition", "setting": "[12]", "value": "Dose-dependent effect"}, {"measurement": "fold change (FC)", "setting": "Huh-7 [13]", "value": 0.94}, {"measurement": "IC50", "setting": "[14]", "value": 20.4, "unit": "µM"}, {"measurement": "Activity", "setting": "[15]", "value": "Active"}, {"measurement": "Activity", "setting": "Huh-7 [16]", "value": "Dose-dependent effect"}, {"measurement": "fold change (FC)", "setting": "[17]", "value": 0.97}, {"measurement": "fold change (FC)", "setting": "Huh-7 [18]", "value": 1.01}]}
